Results on 18 compounds are retold here after ChEMBL document CHEMBL4028876, “Discovery of a Novel Piperidine-Based Inhibitor of Cholesteryl Ester Transfer Protein (CETP) That Retains Activity in Hypertriglyceridemic Plasma” (J Med Chem, 2017).

Structures are written as SMILES.

In data set [1] the target is T1, Cholesteryl ester transfer protein (Homo sapiens, UniProt P11597).
T1 sequence (P11597 whole entry): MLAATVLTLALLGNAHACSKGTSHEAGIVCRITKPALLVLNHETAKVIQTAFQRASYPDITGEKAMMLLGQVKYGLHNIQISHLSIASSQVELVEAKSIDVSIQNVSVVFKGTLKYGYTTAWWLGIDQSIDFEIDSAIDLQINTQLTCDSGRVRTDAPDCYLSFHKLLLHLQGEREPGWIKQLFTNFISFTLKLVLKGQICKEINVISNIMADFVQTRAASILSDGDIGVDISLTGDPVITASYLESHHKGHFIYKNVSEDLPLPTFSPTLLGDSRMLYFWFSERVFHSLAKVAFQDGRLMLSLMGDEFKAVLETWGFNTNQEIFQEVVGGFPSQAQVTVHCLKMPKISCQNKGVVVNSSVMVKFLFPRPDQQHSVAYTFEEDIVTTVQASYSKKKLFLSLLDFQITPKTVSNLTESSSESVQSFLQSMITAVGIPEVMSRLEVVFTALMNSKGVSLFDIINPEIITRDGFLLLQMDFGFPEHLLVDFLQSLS
Description: Inhibition of CETP in human plasma measured every 30 mins for 120 mins by fluorescence method. In a few lines: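 Pooled EDTA plasma from healthy male donors (final 50%) with compound in DMSO (final 1%). The reaction is started with fluorescent donor solution. Activity is the 30–90 min slope. IC50 is fitted to duplicate wells by a logistic equation.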

The nature of data set [2]: 1-Octanol-phosphate buffered saline partition coefficient, log D of compound at […] by tandem mass spectrometry method. It is filed as physicochemical.
Data set [3] is described as follows: AUC (infinity) in Sprague-Dawley rat at 1 mg/kg, iv or 3 mg/kg, po by LC-ESI-MS/MS analysis. It is filed as ADME, organism-based. Particulars: in vivo. In a few lines: (§1)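 Conscious 7-week-old male Sprague-Dawley rats on standard diet with free water. Dosing is 1 mg/kg iv bolus in N-methylpyrrolidin-2-one/PEG 200, or 3 mg/kg oral suspension in 0.5% aqueous methylcellulose. Blood is sampled at various time points after administration.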

The target in data set [4] is Cytochrome P450 2D6 (Homo sapiens, UniProt P10635). Nature of the data set: Inhibition of CYP2D6 (unknown origin). It is filed as ADME.
Cytochrome P450 2D6, sequence (P10635 whole entry): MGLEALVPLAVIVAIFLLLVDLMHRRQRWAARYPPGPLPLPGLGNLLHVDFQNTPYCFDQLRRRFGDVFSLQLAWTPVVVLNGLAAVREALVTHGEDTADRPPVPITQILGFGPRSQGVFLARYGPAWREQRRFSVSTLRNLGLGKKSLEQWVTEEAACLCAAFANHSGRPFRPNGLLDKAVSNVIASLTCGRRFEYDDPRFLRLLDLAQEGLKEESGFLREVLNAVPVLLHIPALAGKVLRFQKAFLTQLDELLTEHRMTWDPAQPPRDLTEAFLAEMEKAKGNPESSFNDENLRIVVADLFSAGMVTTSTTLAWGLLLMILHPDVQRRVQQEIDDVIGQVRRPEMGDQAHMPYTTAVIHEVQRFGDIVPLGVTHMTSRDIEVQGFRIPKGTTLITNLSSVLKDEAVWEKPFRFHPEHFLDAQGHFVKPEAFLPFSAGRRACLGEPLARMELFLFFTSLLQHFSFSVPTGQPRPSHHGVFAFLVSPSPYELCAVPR
In data set [5] the target is T2, Cytochrome P450 3A4 (Homo sapiens, UniProt P08684). Description: Inhibition of CYP3A4 (unknown origin) in the presence of midozolam. It is filed as ADME.
T2 sequence (P08684 whole entry): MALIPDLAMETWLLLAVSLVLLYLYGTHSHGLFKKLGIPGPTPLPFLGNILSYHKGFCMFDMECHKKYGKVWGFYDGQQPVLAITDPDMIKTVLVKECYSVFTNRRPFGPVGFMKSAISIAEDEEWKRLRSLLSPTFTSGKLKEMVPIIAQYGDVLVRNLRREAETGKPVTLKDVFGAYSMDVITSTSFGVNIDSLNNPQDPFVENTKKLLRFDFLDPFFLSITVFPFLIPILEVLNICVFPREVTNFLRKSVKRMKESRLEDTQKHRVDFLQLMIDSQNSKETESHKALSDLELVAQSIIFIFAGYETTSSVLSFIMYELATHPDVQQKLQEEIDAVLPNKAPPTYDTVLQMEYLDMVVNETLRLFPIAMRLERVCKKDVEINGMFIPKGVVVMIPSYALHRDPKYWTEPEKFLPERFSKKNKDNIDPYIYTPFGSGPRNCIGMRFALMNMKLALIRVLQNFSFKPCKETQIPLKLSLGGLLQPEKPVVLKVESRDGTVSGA
The target of data set [6] is T2, Cytochrome P450 3A4. Description: Inhibition of CYP3A4 (unknown origin) in the presence of testosterone. It is filed as ADME.
A short description of data set [7]: Clearance in Sprague-Dawley rat plasma at 1 mg/kg, iv or 3 mg/kg, po by LC-ESI-MS/MS analysis. It is filed as ADME, organism-based. In a few lines: as §1
The target in data set [8] is Cytochrome P450 2C9 (Homo sapiens, UniProt P11712). Description: Inhibition of CYP2C9 (unknown origin). It is filed as ADME.
Cytochrome P450 2C9, sequence (P11712 whole entry): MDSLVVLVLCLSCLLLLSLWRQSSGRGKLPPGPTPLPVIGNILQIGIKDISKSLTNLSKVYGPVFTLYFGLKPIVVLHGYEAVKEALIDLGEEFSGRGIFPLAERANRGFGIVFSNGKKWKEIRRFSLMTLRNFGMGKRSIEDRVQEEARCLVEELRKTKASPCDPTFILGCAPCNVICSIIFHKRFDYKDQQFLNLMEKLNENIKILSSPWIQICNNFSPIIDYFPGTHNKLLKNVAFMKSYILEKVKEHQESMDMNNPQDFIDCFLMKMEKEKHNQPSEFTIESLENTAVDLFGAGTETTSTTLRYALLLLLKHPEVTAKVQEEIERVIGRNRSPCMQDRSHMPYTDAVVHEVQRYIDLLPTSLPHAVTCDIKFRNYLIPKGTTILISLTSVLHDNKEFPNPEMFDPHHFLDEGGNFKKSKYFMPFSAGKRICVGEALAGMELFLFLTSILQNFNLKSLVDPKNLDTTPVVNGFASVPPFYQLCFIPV
The nature of data set [9]: Oral bioavailability in Sprague-Dawley rat at 3 mg/kg by LC-ESI-MS/MS analysis. It is filed as ADME, organism-based. The conditions noted are these: in vivo. The method in brief:
as §1

Data set [10] is described as follows: Half life in Sprague-Dawley rat at 1 mg/kg, iv or 3 mg/kg, po by LC-ESI-MS/MS analysis. It is filed as ADME, organism-based. Particulars: in vivo. In a few lines: as §1
Data set [11] is described as follows: Volume of distribution in Sprague-Dawley rat at 1 mg/kg, iv or 3 mg/kg, po by LC-ESI-MS/MS analysis. It is filed as ADME, organism-based. The conditions noted are these: in vivo. In a few lines: as §1
Data set [12] deals with Rattus norvegicus. Description: Toxicity in cannulated Sprague-Dawley rat assessed as increase in plasma aldosterone levels at 5 mg/kg, iv by radioimmunoassay. Particulars: in vivo. It is filed as organism-based.
Data set [13] relates to NCI-H295R. Nature of the data set: Toxicty in human NCI-H295R cells assessed as increase in aldosterone levels at 0.1 to 10000 nM after 24 hrs by scintillation proximity assay. It is filed as toxicity, cell-based. Particulars: 10 µM.
The subject of data set [14] is Rattus norvegicus. Nature of the data set: Toxicity in cannulated Sprague-Dawley rat assessed as increase in mean arterial pressure at 5 mg/kg, iv by blood pressure transducer based method. It is filed as organism-based. The conditions noted are these: in vivo.
Data set [15] concerns the target T3, Cholesteryl ester transfer protein (Homo sapiens) (UniProt P11597).
T3 sequence (whole entry): T1 sequence (P11597 whole entry)
Description: Inhibition of CETP in human plasma at 100 uM measured every 30 mins for 120 mins by fluorescence method. The method in brief: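 Pooled EDTA plasma from healthy male donors (final 50%) with compound in DMSO (final 1%). The reaction is started with fluorescent donor solution. Ex/em 485/535 nm, read every 30 min for 120 min at 37 °C. Activity is the 30–90 min slope. Torcetrapib (1 or 10 µM) and DMSO define 100% and 0% inhibition. IC50 is fitted to duplicate wells by a logistic equation.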

Broadly, the IC50 is the concentration that gives 50% inhibition. In the case of `CC[C@@H]1C[C@H](N(Cc2cc(C(F)(F)F)cc(C(F)(F)F)c2)c2ncc(OC)cn2)C[C@H](Cc2ccccc2)N1C(=O)OC(C)(C)C` (racemic), the IC50 in [1] was determined as 71 nM.

The compound `CC[C@@H]1C[C@H](N(Cc2cc(Cl)cc(C(F)(F)F)c2)c2ncc(Br)cn2)C[C@H](Cc2ccccc2)N1C(=O)OC(C)(C)C` (racemic) showed an IC50 in [1] of 240 nM.

What is called logD is the decadic logarithm of the distribution of all forms, ionised or not, between an organic phase and buffer at a given pH. A lower logD goes with a more hydrophilic compound. Turning to `Cc1cc(C)c2c(c1)[C@@H](N(Cc1cc(C(F)(F)F)cc(C(F)(F)F)c1)c1nnn(C)n1)CCCN2C[C@H]1CC[C@H](C(=O)O)CC1` [EVACETRAPIB], in [2], the logD is 5.7. Besides, in data set [1], half-maximal inhibition (IC50) was put at 110 nM.

Turning to `CC[C@@H]1C[C@H](N(Cc2cc(C(F)(F)F)cc(C(F)(F)F)c2)c2ncc(Br)cn2)C[C@H](Cc2ccccc2)N1C(=O)OC(C)C` (racemic), in data set [1], 200 nM corresponded to half-maximal inhibition (IC50).

`CCC(CC)CC1(C(=O)Nc2ccccc2SC(=O)C(C)C)CCCCC1` [DALCETRAPIB] showed a logD in [2] of more than 6. Half-maximal inhibition in data set [1] (IC50) was put at 4100 nM.

In general, AUC(0-inf) refers to the area under the concentration-time curve extrapolated to infinity. The low end stands for low exposure, the high end for high exposure. The bioavailability is dose-corrected exposure relative to a reference, in per cent. Lower therefore signals little systemic uptake. As a reminder, the half-life is the time in which the quantity being followed falls by half. High values mean slow decline, low ones rapid decline. Compound `CC[C@@H]1C[C@H](N(Cc2cc(C(F)(F)F)cc(C(F)(F)F)c2)c2ncc(N3CCOCC3)cn2)C[C@H](Cc2ccccc2)N1C(=O)OC(C)(C)C` registered an AUC(0-inf) in data set [3] of 0.456 µM·h. In addition, the IC50 in [4] was more than 50 µM; in data set [5], more than 50 µM; in data set [6], more than 50 µM; in data set [8], more than 50 µM; in [1], 60 nM. In data set [7], the clearance was 1.67 mL/min/kg. The bioavailability in [9] turned out to be 3%. For the same compound, in data set [10], the half-life is 444 min. This compound also gave a Vd in [11] of 0.7 L/kg.

Take `CC[C@@H]1C[C@H](N(Cc2cc(C(F)(F)F)cc(C(F)(F)F)c2)c2ncc(Br)cn2)C[C@H](Cc2ccccc2)N1C(=O)OC(C)(C)C`: in data set [1], the midpoint of inhibition, the IC50, lay at 77 nM.

Regarding `CC[C@@H]1C[C@H](N(Cc2cc(C(F)(F)F)cc(C(F)(F)F)c2)C(=O)OC)C[C@H](Cc2ccccc2)N1C(=O)OC(C)(C)C` (racemic), in data set [1], the IC50 is 771 nM.

For `CCCC(=O)N1[C@H](CC)C[C@H](N(Cc2cc(C(F)(F)F)cc(C(F)(F)F)c2)c2ncc(Br)cn2)C[C@@H]1Cc1ccccc1` (racemic), in [1], the IC50 was 510 nM.

The compound `CC[C@@H]1C[C@H](N(Cc2cc(C(F)(F)F)cc(C(F)(F)F)c2)c2ncc(Br)cn2)C[C@H](Cc2ccccc2)N1C(=O)OC(C)(C)C` (racemic) had an IC50 in [1] of 160 nM.

`CC[C@@H]1C[C@H](N(Cc2cc(C(F)(F)F)cc(C(F)(F)F)c2)c2ncc(N3CCOCC3)cn2)C[C@H](CC)N1C(=O)O[C@H]1CC[C@H](C(=O)O)CC1` gave an AUC(0-inf) in data set [3] of 28.5 µM·h. Also, the IC50 is more than 50 µM in data set [4]; 25 µM in [5]; more than 50 µM in data set [6]; more than 50 µM in data set [8]; 150 nM in data set [1]. For the same compound, in [7], the clearance was 1.5 mL/min/kg. The compound further yielded a bioavailability in data set [9] of 58%. In data set [10], this compound had a half-life of 336 min. This compound had a Vd in [11] of 0.67 L/kg.

Regarding `CCOC(=O)N1c2ccc(C(F)(F)F)cc2[C@@H](N(Cc2cc(C(F)(F)F)cc(C(F)(F)F)c2)C(=O)OC)C[C@H]1CC` [TORCETRAPIB], the Activity result in [12], in data set [13] and in [14] was “Toxic” in each case. The same compound displayed a logD in [2] of more than 4.

With `CCNC(=O)N1[C@H](CC)C[C@H](N(Cc2cc(C(F)(F)F)cc(C(F)(F)F)c2)c2ncc(Br)cn2)C[C@@H]1Cc1ccccc1` (racemic), the IC50 in data set [1] amounted to 4800 nM.

`CC[C@@H]1C[C@H](N(Cc2cc(C(F)(F)F)cc(C(F)(F)F)c2)c2ncc(N3CCOCC3)cn2)C[C@H](CC)N1C(=O)OC(C)C` came in with an AUC(0-inf) in [3] of 2.75 µM·h. The IC50 was more than 30 µM in data set [4]; 2.2 µM in data set [5]; more than 50 µM in [6]; 6.6 µM in [8]; 60 nM in data set [1]. The clearance in data set [7] is 10 mL/min/kg. Further, the bioavailability in data set [9] is 35%. Besides, the half-life in data set [10] was 276 min. The same compound came in with a Vd in data set [11] of 2.35 L/kg.

`CC[C@@H]1C[C@H](N(Cc2cc(OC)cc(C(F)(F)F)c2)c2ncc(Br)cn2)C[C@H](Cc2ccccc2)N1C(=O)OC(C)(C)C` (racemic) registered an IC50 in [1] of more than 10000 nM.

In turn, `CC[C@@H]1C[C@H](N(Cc2cc(C(F)(F)F)cc(C(F)(F)F)c2)c2ncc(N3CCOCC3)cn2)C[C@H](Cc2ccccc2)N1C(=O)OC(C)(C)C` (racemic) yielded a 50% inhibitory concentration (IC50) in [1] of 164 nM.

Take `CC[C@@H]1C[C@H](N(Cc2cc(C(F)(F)F)cc(C(F)(F)F)c2)C(=O)OC)C[C@H](CC)N1C(=O)OC(C)(C)C`: the 50% inhibitory concentration (IC50) in [1] was 1300 nM.

One may read the inhibition as how much of the control response was suppressed. Read a high inhibition as a strong effect. Turning to `CC[C@@H]1C[C@H](N(Cc2cc(C(F)(F)F)cc(C(F)(F)F)c2)C(=O)OC)CCN1C(=O)OC(C)(C)C` (racemic), the inhibition in data set [15] is 70%.
